In ChEMBL document CHEMBL1122522, “Conformationally restricted retinoids” (1984):

Columns and labels:
Cricetinae gen. sp. [1] = experiment: Activity of compound the was expressed as ratio of active hamster tracheal organ cultures(TOC) to the total cultures at 10e-9 M concentration; 14/15; type: functional, Cricetulus griseus, Trachea; conditions: at 0.001 µM
Cricetinae gen. sp. [2] = experiment: Activity of compound the was expressed as ratio of active hamster tracheal organ cultures(TOC) to the total cultures at 10e-11 M concentration; 1/8; type: functional, Cricetulus griseus, Trachea; conditions: at 10 pM
Cricetinae gen. sp. [3] = experiment: Activity of compound the was expressed as ratio of active hamster tracheal organ cultures(TOC) to the total cultures at 10e-10 M concentration; 4/15; type: functional, Cricetulus griseus, Trachea; conditions: at 0.0001 µM
[4] = biological target: T1, Ornithine decarboxylase (Mus musculus) (UniProt P00860); experiment: TInhibition of the induction of ornithine decarboxylase in mouse epidermis by the tumor promoter 12-O-tetradecanoylphorbol-13-acetate (ODC) at dose 17 nmol
T1 sequence (whole entry): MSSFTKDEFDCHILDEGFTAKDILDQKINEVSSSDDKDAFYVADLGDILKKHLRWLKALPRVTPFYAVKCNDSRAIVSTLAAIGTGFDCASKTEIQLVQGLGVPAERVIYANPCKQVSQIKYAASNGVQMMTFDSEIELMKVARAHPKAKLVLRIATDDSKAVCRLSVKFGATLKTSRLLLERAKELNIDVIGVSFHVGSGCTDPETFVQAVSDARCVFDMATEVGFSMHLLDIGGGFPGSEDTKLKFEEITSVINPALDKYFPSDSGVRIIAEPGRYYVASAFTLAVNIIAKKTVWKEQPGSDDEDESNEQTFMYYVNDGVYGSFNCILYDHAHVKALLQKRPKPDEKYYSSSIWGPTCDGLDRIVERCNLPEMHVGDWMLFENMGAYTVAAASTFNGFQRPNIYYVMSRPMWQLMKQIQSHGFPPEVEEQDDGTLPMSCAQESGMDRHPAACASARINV

Cricetinae gen. sp. [5] = experiment: Activity of compound the was expressed as ratio of active hamster tracheal organ cultures(TOC) to the total cultures at 10e-8 M concentration; 7/7; type: functional, Cricetulus griseus, Trachea; conditions: at 0.01 µM
[6] = biological target: T1, Ornithine decarboxylase (Mus musculus); experiment: Inhibition of the induction of ornithine decarboxylase in mouse epidermis by the tumor promoter 12-O-tetradecanoylphorbol-13-acetate (ODC) at dose 1.7 nmol
Cricetinae gen. sp. [7] = experiment: Molarity required to effect reversal of keratinization in 50% of cultures.; type: functional, Cricetulus griseus
[8] = biological target: T1, Ornithine decarboxylase (Mus musculus); experiment: Inhibition of the induction of ornithine decarboxylase in mouse epidermis by the tumor promoter 12-O-tetradecanoylphorbol-13-acetate (ODC) at dose 17 nmol * p<0.01
Cricetinae gen. sp. [9] = experiment: Activity of compound the was expressed as ratio of active hamster tracheal organ cultures(TOC) to the total cultures at 10e-9 M concentration; 3/7; type: functional, Cricetulus griseus, Trachea
Procedure, shortened: (§1)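 Tracheal organ cultures came from vitamin A-deficient hamsters. Each culture was scored for reversal of keratinization and reported as active cultures out of total cultures at each retinoid concentration tested (10⁻⁸ to 10⁻¹² M). The protocol followed earlier published methods.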

Cricetinae gen. sp. [10] = experiment: Activity of compound the was expressed as ratio of active hamster tracheal organ cultures(TOC) to the total cultures at 10e-8 M concentration; 4/7; type: functional, Cricetulus griseus, Trachea; procedure, shortened: as §1
Cricetinae gen. sp. [11] = experiment: Activity of compound the was expressed as ratio of active hamster tracheal organ cultures(TOC) to the total cultures at 10e-10 M concentration; 1/6; type: functional, Cricetulus griseus, Trachea; procedure, shortened: as §1
[12] = biological target: T1, Ornithine decarboxylase (Mus musculus); experiment: Inhibition of the induction of ornithine decarboxylase in mouse epidermis by the tumor promoter 12-O-tetradecanoylphorbol-13-acetate (ODC) at dose 1.7 nmol * Inhibition not significant
[13] = Percent survivors at dose 100 umol/kg day; type: functional, Mus musculus
Procedure, shortened: (§2)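 Adult female Swiss mice (20–25 g) had chow and water ad libitum. The retinoid was homogenized as a suspension in aqueous 8% Cremophor EL plus 10% propylene glycol. It was given ip as 10 weekday injections over 14 days. Controls received vehicle alone. Survivors were weighed on days 1, 5, 10 and 15, and dates of death were recorded. Survival was scored at days 8 and 15.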

Cricetinae gen. sp. [14] = experiment: Activity of compound the was expressed as ratio of active hamster tracheal organ cultures(TOC) to the total cultures at 10e-9 M concentration; 7/7; type: functional, Cricetulus griseus, Trachea; procedure, shortened: as §1
[15] = Percent survivors at dose 30 umol/kg day; type: functional, Mus musculus; procedure, shortened: as §2
Mus musculus [16] = species: Mus musculus; experiment: Percent decrease in average number of papillomas at dose 170 nmol; type: functional
Procedure, shortened: (§3)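 Female Charles River CD-1 mice, 8 weeks old, in random groups of 25–30, were shaved 2 days before initiation with 200 nmol DMBA in acetone on the back. From 2 weeks on, 8.5 nmol TPA was applied twice weekly for 20 weeks. Retinoid in 0.2 mL acetone, or acetone alone for controls, was given 1 h before each TPA dose. Papillomas were counted weekly, and mean papillomas per mouse were compared with controls at 20 weeks.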

[17] = Percent survivors at dose 300 umol/kg day; type: functional, Mus musculus; procedure, shortened: as §2
[18] = Mortality range in days at dose 600 umol/kg day; 7-10; type: functional, Mus musculus; procedure, shortened: as §2
Mus musculus [19] = species: Mus musculus; experiment: Percent decrease in average number of papillomas at dose 17 nmol; type: functional; procedure, shortened: as §3
[20] = Percent survivors at dose 600 umol/kg day; type: functional, Mus musculus; procedure, shortened: as §2
Mus musculus [21] = species: Mus musculus; experiment: Tested for relative activity in a 20-week anti-papilloma experiment in female CD-1 mice at dose 17 nmol; type: functional; procedure, shortened: as §3
[22] = Percent survivors at dose 200 umol/kg day; type: functional, Mus musculus; procedure, shortened: as §2
[23] = biological target: T1, Ornithine decarboxylase (Mus musculus); experiment: Inhibition of the induction of ornithine decarboxylase in mouse epidermis by the tumor promoter 12-O-tetradecanoylphorbol-13-acetate (ODC) at dose 17 nmol
Cricetinae gen. sp. [24] = experiment: Activity of compound the was expressed as ratio of active hamster tracheal organ cultures(TOC) to the total cultures at 10e-10 M concentration; 4/13; type: functional, Cricetulus griseus, Trachea; procedure, shortened: as §1
[25] = Mortality range in days at dose 200 umol/kg day; type: functional, Mus musculus; procedure, shortened: as §2
[26] = Mortality range in days at dose 300 umol/kg day; 12-15; type: functional, Mus musculus; procedure, shortened: as §2
Mus musculus [27] = species: Mus musculus; experiment: Tested for relative activity in a 20-week anti-papilloma experiment in female CD-1 mice at dose 170 nmol; type: functional; procedure, shortened: as §3
Cricetinae gen. sp. [28] = experiment: Activity of compound the was expressed as ratio of active hamster tracheal organ cultures(TOC) to the total cultures at 10e-8 M concentration; type: functional, Cricetulus griseus, Trachea; procedure, shortened: as §1
Cricetinae gen. sp. [29] = experiment: Activity of compound the was expressed as ratio of active hamster tracheal organ cultures(TOC) to the total cultures at 10e-9 M concentration; type: functional, Cricetulus griseus, Trachea; procedure, shortened: as §1
Cricetinae gen. sp. [30] = experiment: Activity of compound the was expressed as ratio of active hamster tracheal organ cultures(TOC) to the total cultures at 10e-10 M concentration; type: functional, Cricetulus griseus, Trachea; procedure, shortened: as §1
Cricetinae gen. sp. [31] = experiment: Activity of compound the was expressed as ratio of active hamster tracheal organ cultures(TOC) to the total cultures at 10e-9 M concentration; 1/5; type: functional, Cricetulus griseus, Trachea; procedure, shortened: as §1
Cricetinae gen. sp. [32] = experiment: Activity of compound the was expressed as ratio of active hamster tracheal organ cultures(TOC) to the total cultures at 10e-8 M concentration; 1/5; type: functional, Cricetulus griseus, Trachea; procedure, shortened: as §1
Cricetinae gen. sp. [33] = experiment: Activity of compound the was expressed as ratio of active hamster tracheal organ cultures(TOC) to the total cultures at 10e-12 M concentration; 4/15; type: functional, Cricetulus griseus, Trachea
Cricetinae gen. sp. [34] = experiment: Activity of compound the was expressed as ratio of active hamster tracheal organ cultures(TOC) to the total cultures at 10e-10 M concentration; 21/22; type: functional, Cricetulus griseus, Trachea
Cricetinae gen. sp. [35] = experiment: Activity of compound the was expressed as ratio of active hamster tracheal organ cultures(TOC) to the total cultures at 10e-11 M concentration; 17/22; type: functional, Cricetulus griseus, Trachea

CC1=C(CC/C(C)=C/c2ccc(C(=O)O)cc2)C(C)(C)CCC1
Activity (Cricetinae gen. sp. [1]): 14 active cultures
Activity (Cricetinae gen. sp. [2]): 1 active cultures
Activity (Cricetinae gen. sp. [3]): 4 active cultures
inhibition [4]: 83%
Activity (Cricetinae gen. sp. [5]): 7%
inhibition [6]: 45%
ED50 (Cricetinae gen. sp. [7]): 3e-10

CCOC(=O)c1ccc(/C=C/c2ccc3c(c2)C2CCC3C2)cc1 (stereo not drawn)
inhibition [8]: 39%
Activity (Cricetinae gen. sp. [9]): 43%
Activity (Cricetinae gen. sp. [10]): 4%
Activity (Cricetinae gen. sp. [11]): 1%
ED50 (Cricetinae gen. sp. [7]): 3e-09
inhibition [12]: 15%

C/C(=C\c1ccc(C(=O)O)cc1)c1ccc2c(c1)C(C)(C)CCO2
Survivors at day 8 [13]: 100%
Survivors at day 15 [13]: 100%
Activity (Cricetinae gen. sp. [14]): 100%
Survivors at day 8 [15]: 100%
Decrease (Mus musculus [16]): 94%
Survivors at day 8 [17]: 100%
Survivors at day 15 [17]: 50%
Mortality range [18]: 10 days
Decrease (Mus musculus [19]): 75%
Survivors at day 8 [20]: 70%
Survivors at day 15 [20]: 0%
Activity (Mus musculus [21]): 53%
Survivors at day 8 [22]: 100%
Survivors at day 15 [22]: 90%
inhibition [23]: 81%
Activity (Cricetinae gen. sp. [5]): 7%
Activity (Cricetinae gen. sp. [24]): 4%
Mortality range [25]: 14 days
Mortality range [26]: 15 days
inhibition [6]: 42%
ED50 (Cricetinae gen. sp. [7]): 2e-10
Activity (Mus musculus [27]): 38%

CC1=C(c2ccc(-c3ccc(C(=O)O)cc3)cc2)C(C)(C)CCC1
Activity (Cricetinae gen. sp. [28]): 7%
Activity (Cricetinae gen. sp. [29]): 2%
inhibition [23]: 55%
inhibition [6]: 34%
ED50 (Cricetinae gen. sp. [7]): 3e-09
Activity (Cricetinae gen. sp. [30]): 2%

CC1=C(/C=C/c2ccc(/C(C)=C/C(=O)O)cc2)C(C)(C)CCC1
Activity (Cricetinae gen. sp. [31]): 1%
Activity (Cricetinae gen. sp. [32]): 1%
ED50 (Cricetinae gen. sp. [7]): >1e-08

CC1(C)CCC(C)(C)c2cc(-c3ccc4cc(C(=O)O)ccc4c3)ccc21
Activity (Cricetinae gen. sp. [33]): 4%
Activity (Cricetinae gen. sp. [34]): 21%
ED50 (Cricetinae gen. sp. [7]): 3e-12
Activity (Cricetinae gen. sp. [35]): 17%
